Measurements as given in ChEMBL document CHEMBL2010798, “Selenium-containing naphthalimides as anticancer agents: design, synthesis and bioactivity” (Bioorg Med Chem, 2012).
One block for each compound: values may come before it. Active and inactive are the calls of the source. The calls are words filed in the database; no cut-off is given here.

What was measured:
HeLa = experiment: Cytotoxicity against human HeLa cells by MTT assay; format: functional, cell-based
MCF7 = experiment: Cytotoxicity against human MCF7 cells by MTT assay; format: functional, cell-based
HCT-116 = experiment: Cytotoxicity against human HCT116 cells by MTT assay; format: functional, cell-based
A549 = experiment: Cytotoxicity against human A549 cells by MTT assay; format: functional, cell-based
K562 = experiment: Cytotoxicity against human K562 cells by MTT assay; format: functional, cell-based
Nucleic Acid [1] = experiment: Binding affinity to calf thymus DNA assessed as hyperchromic effect at 10 uM by UV-Vis spectrophotometric analysis; format: nucleic-acid assay; conditions: Bos taurus, in the assay text read “hypochromic” for “hyperchromic”
Procedure, shortened: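 Its concentration was set by absorption at 260 nm (6600 M⁻¹ cm⁻¹), and it was stored at 4 °C and used within 4 days. UV–vis absorption spectra of compound (10) were recorded in 20 mM Tris–HCl, pH 7.5, 25 °C, with ct-DNA increasing from 0 to 160.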

Nucleic Acid [2] = experiment: Binding affinity to calf thymus DNA by fluorescence quenching technique; format: nucleic-acid assay; conditions: Bos taurus
Procedure, shortened: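 Calf thymus DNA was prepared as in line 1. Compound was held at 10 while ct-DNA was titrated at 0, 10, 20, 40, 60, 80, 100, 120, 140 and 160 in 20 mM Tris–HCl, pH 7.5. Solutions were equilibrated for 1 day at 25 °C in the dark, and fluorescence emission was recorded. Kb was fitted to a single-site quenching equation.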

SMILES: CN(C)CCN1C(=O)c2cccc3c(N4CC[Se]CC4)ccc(c23)C1=O
IC50 (HeLa): 5.6 µM
IC50 (MCF7): 5.3 µM
IC50 (HCT-116): 5.4 µM
IC50 (A549): 8.7 µM
IC50 (K562): 5.3 µM

SMILES: CCCCN1C(=O)c2cccc3c(NCC[Se]c4ccccc4)ccc(c23)C1=O
IC50 (HeLa): > 25 µM
IC50 (MCF7): > 25 µM
IC50 (HCT-116): > 25 µM
IC50 (A549): > 25 µM
IC50 (K562): > 25 µM

Activity (Nucleic Acid [1]): Active
Kb (Nucleic Acid [2]): 8.26 ×10⁴ /M
SMILES: CN(C)CCN1C(=O)c2cccc3c(NCCSc4ccccc4)ccc(c23)C1=O
IC50 (HeLa): 15.1 µM
IC50 (MCF7): 19.1 µM
IC50 (HCT-116): 16.4 µM
IC50 (A549): 18 µM
IC50 (K562): 11.2 µM

SMILES: CN(C)CCN1C(=O)c2cccc3cc(N)cc(c23)C1=O [AMONAFIDE]
IC50 (K562): > 50 µM

SMILES: CCCCCCCCN1C(=O)c2cccc3c(NCC[Se]c4ccccc4)ccc(c23)C1=O
IC50 (HeLa): 16.7 µM
IC50 (MCF7): 11.6 µM
IC50 (HCT-116): 18.1 µM
IC50 (A549): 20.6 µM
IC50 (K562): 18.7 µM

SMILES: COc1ccc([Se]CCNc2ccc3c4c(cccc24)C(=O)N(CCN(C)C)C3=O)cc1
IC50 (HeLa): 17.9 µM
IC50 (MCF7): 18.3 µM
IC50 (HCT-116): 17.6 µM
IC50 (A549): 22.3 µM
IC50 (K562): 16.6 µM

SMILES: Cc1ccc([Se]CCNc2ccc3c4c(cccc24)C(=O)N(CCN(C)C)C3=O)cc1
IC50 (HeLa): > 25 µM
IC50 (MCF7): 19.3 µM
IC50 (HCT-116): 20 µM
IC50 (A549): 21 µM
IC50 (K562): 21.3 µM

SMILES: CN(C)CCN1C(=O)c2cccc3c(NCC[Se]c4ccc(OC(F)(F)F)cc4)ccc(c23)C1=O
IC50 (HeLa): > 25 µM
IC50 (MCF7): 16.4 µM
IC50 (HCT-116): 9.9 µM
IC50 (A549): 14.4 µM
IC50 (K562): 9.4 µM

SMILES: CCN(CC)CCN1C(=O)c2cccc3c(NCC[Se]c4ccccc4)ccc(c23)C1=O
IC50 (HeLa): 15.5 µM
IC50 (MCF7): 11.9 µM
IC50 (HCT-116): 14.6 µM
IC50 (A549): 10.7 µM
IC50 (K562): 8.9 µM

Activity (Nucleic Acid [1]): Active
Kb (Nucleic Acid [2]): 2.43 ×10⁴ /M
SMILES: CN(C)CCN1C(=O)c2cccc3c(NCC[Se]c4ccccc4)ccc(c23)C1=O
IC50 (HeLa): 16.8 µM
IC50 (MCF7): 18.2 µM
IC50 (HCT-116): 19.5 µM
IC50 (A549): 17.4 µM
IC50 (K562): 11.7 µM
